Experimental data taken from paper PMC5672994 (Molecular Imaging, 2017).

Tests used:
Lipophilicity = format: physicochemical; conditions: shake-flask
PSMA(+) LNCaP tumors = assay: Small-animal PET imaging in mice bearing subcutaneous LNCaP tumors; format: in vivo; conditions: for peak (maximum) kidney uptake / time of peak kidney uptake postadministration: dynamic PET kidney TAC; for absolute tumor uptake, fold lower in comparison to ^68Ga-1 / specificity of tumor accumulation: PET; for specificity of tumor accumulation: PSMA(+) LNCaP tumors, blocking with PMPA 20 nmol/mouse; for peak tumor uptake: subcutaneous LNCaP tumor, iv
Outline: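 Athymic Balb/c nude mice carried LNCaP xenografts (5.0 million cells sc, right shoulder, in Matrigel 1:1), imaged at ~200-300 mg. Dosing was by iv tail vein in PBS pH7.4: static 15.4-18.7 MBq (~0.56-0.68 nmol), dynamic ~28 MBq. Mice were under isoflurane. Dynamic scans ran 3500 s; static scans at 0.5, 1, 2 and 3 h. Decay-corrected VOI %ID/g was taken. Blocking used coinjected PMPA 20 nmol/mouse (n = 3).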

Metabolism in vivo = conditions: mice, 15 minutes after injection, HPLC
Outline: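 Mice (n = 2/group) received 7.3-11.1 MBq (0.3-0.4 nmol) of ⁶⁸Ga-radiotracer in PBS by tail-vein injection and were killed at 15 min. Heparinized blood was spun at 1700 g for 5 min. Plasma was ultrafiltered (30 kDa cutoff, 9660 g, 10 min). Filtrate and protein fractions were gamma-counted, and filtrate aliquots were analysed by RP-HPLC for metabolites.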

[1] = Stability of formulated radiotracer in saline or PBS; format: physicochemical; conditions: incubation in saline or PBS at 37°C for over 4 hours

| Molecule | LogD (n-octanol: PBS pH7.4) (Lipophilicity) | peak (maximum) kidney uptake (PSMA(+) LNCaP tumors) | time of peak kidney uptake postadministration (PSMA(+) LNCaP tumors) | tumor-associated radioactivity after 3500 seconds (PSMA(+) LNCaP tumors; dynamic PET, LNCaP tumor) | absolute tumor uptake, fold lower in comparison to ^68Ga-1 (PSMA(+) LNCaP tumors; LNCaP tumor) | specificity of tumor accumulation (PSMA(+) LNCaP tumors) | time of peak tumor uptake postadministration (PSMA(+) LNCaP tumors; dynamic PET, LNCaP tumor) | peak tumor uptake (PSMA(+) LNCaP tumors; dynamic PET) | absolute tumor uptake after 3 hours postadministration (PSMA(+) LNCaP tumors; static PET, LNCaP tumor) | radiotracer intact in soluble fraction of the blood pool (Metabolism in vivo) | stability with respect to changes in RCP [1] | tumor-associated activity retained for up to 3 hours (PSMA(+) LNCaP tumors; static PET, LNCaP tumor) |
| --- | --- | --- | --- | --- | --- | --- | --- | --- | --- | --- | --- | --- |
| O=C([O-])CN(CCN(CC(=O)[O-])Cc1cc(CCC(=O)NCCCCCC(=O)NCCCC[C@H](NC(=O)N[C@@H](CCC(=O)O)C(=O)O)C(=O)O)ccc1[O-])Cc1cc(CCC(=O)O)ccc1[O-].[68Ga+3].[OH3+] [^68Ga-1, ^68Ga-HBED-CC-PSMA, reference compound] | −4.06 ± 0.10 | around 30 %ID/g | ~500 s | > 8.0 %ID/g |  |  |  |  |  |  |  |  |
| ^68Ga-DFO-Nsucc-PSMA [^68Ga-4] | −3.24 ± 0.05 |  |  |  | ~10 fold | specific accumulation | 5 to 10 min | 3-4 %ID/g | 0.8-1.2 %ID/g | 100% | stable |  |
| ^68Ga-DFO-pNCS-Bn-PSMA [^68Ga-7] | −2.60 ± 0.02 | ~50 %ID/g | ~1400 s | 2.90 ± 0.46 %ID/g | ~2.5 fold | specific accumulation |  | 3.5-4.0 %ID/g |  | 100% | stable | 2.5-3.5 %ID/g |
